Measured values as given in ChEMBL document CHEMBL2413060, “Synthesis, biological evaluation and molecular docking studies of some pyrimidine derivatives” (2013).
≈ marks a conversion by molar mass, not a printed value. One block for each compound: values may come before it.

Tests used:
Format in all cases: functional
Staphylococcus aureus [1] = test: Antibacterial activity against Staphylococcus aureus ATCC 6538P after 24 hrs by two-fold serial dilution method relative to ampicillin
Staphylococcus aureus [2] = test: Antibacterial activity against Staphylococcus aureus ATCC 6538P after 24 hrs by two-fold serial dilution method
How it was run: (§1)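 Two-fold serial broth dilution in sterile nutrient broth at 500, 250, 125, 62.5, 31.25, 15.63, 7.82 and 3.91 µg/ml, with dimethylformamide ≤2.5%. Organisms were pre-grown 24 h in broth, and 0.1 ml inoculum was added per 5 ml tube. Tubes were incubated at 37°C, 24 h for bacteria and 48 h for fungi. MIC was taken as the lowest concentration giving no turbidity.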

Candida albicans [3] = test: Antifungal activity against Candida albicans ATCC 2091 assessed as diameter of inhibition zone at 1 mg/ml after 48 hrs by cup diffusion method (reference value: 22 mm); conditions: ATCC 2091, 48 h, read-out: DIZ
Shigella flexneri [4] = test: Antibacterial activity against Shigella flexneri ATCC 15391 assessed as diameter of inhibition zone at 1 mg/ml after 24 hrs by cup diffusion method (reference value: 17 mm); conditions: ATCC 15391, 24 h, read-out: DIZ
Staphylococcus aureus [5] = test: Antibacterial activity against Staphylococcus aureus ATCC 6538P assessed as diameter of inhibition zone at 1 mg/ml after 24 hrs by cup diffusion method (reference value: 15 mm); conditions: read-out: DIZ
Pseudomonas aeruginosa [6] = test: Antibacterial activity against Pseudomonas aeruginosa ATCC 9027 assessed as diameter of inhibition zone at 1 mg/ml after 24 hrs by cup diffusion method (reference value: 16 mm); conditions: ATCC 9027, 24 h, read-out: DIZ
NCI/ADR-RES = test: Cytotoxicity against human NCI/ADR-RES cells assessed as growth inhibition at 10 uM; conditions: read-out: GI
How it was run: (§2)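 Single-dose screen on human tumour cell lines. Growth of treated cells is expressed as percent of untreated growth, plotted as a mean graph, and reported as percent growth inhibition.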

HCC 2998 = test: Cytotoxicity against human HCC2998 cells assessed as growth inhibition at 10 uM; conditions: read-out: GI
Shigella flexneri [7] = test: Antibacterial activity against Shigella flexneri ATCC 15391 after 24 hrs by two-fold serial dilution method relative to ofloxacin
Shigella flexneri [8] = test: Antibacterial activity against Shigella flexneri ATCC 15391 after 24 hrs by two-fold serial dilution method; conditions: ATCC 15391, 24 h; how it was run: as §1
NCI-H23 = test: Cytotoxicity against human NCI-H23 cells assessed as growth inhibition at 10 uM; conditions: read-out: GI; how it was run: as §2
Candida albicans [9] = test: Antifungal activity against Candida albicans ATCC 2091 after 48 hrs by two-fold serial dilution method; conditions: ATCC 2091, 48 h; how it was run: as §1
Candida albicans [10] = test: Antifungal activity against Candida albicans ATCC 2091 after 48 hrs by two-fold serial dilution method relative to clotrimazole
T47D = test: Cytotoxicity against human T47D cells assessed as growth inhibition at 10 uM; conditions: read-out: GI; how it was run: as §2
MDA-MB-435 = test: Cytotoxicity against human MDA-MB-435 cells assessed as growth inhibition at 10 uM; conditions: read-out: GI; how it was run: as §2
BT-549 = test: Cytotoxicity against human BT549 cells assessed as growth inhibition at 10 uM; conditions: read-out: GI
Hs-578T = test: Cytotoxicity against human Hs578T cells assessed as growth inhibition at 10 uM; conditions: read-out: GI
PC-3 = test: Cytotoxicity against human PC3 cells assessed as growth inhibition at 10 uM; conditions: read-out: GI; how it was run: as §2
MCF7 = test: Cytotoxicity against human MCF7 cells assessed as growth inhibition at 10 uM; conditions: read-out: GI; how it was run: as §2
TK-10 = test: Cytotoxicity against human TK10 cells assessed as growth inhibition at 10 uM; conditions: read-out: GI
How it was run: (§3)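 Single-dose screen in a sixty-cell human tumour line panel; percent growth of treated cells relative to untreated was read and reported as percentage growth inhibition, shown as a mean graph. Compounds meeting the threshold inhibition criteria went on to five-dose testing.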

UO-31 = test: Cytotoxicity against human UO31 cells assessed as growth inhibition at 10 uM; conditions: read-out: GI; how it was run: as §3
SN12C = test: Cytotoxicity against human SN12C cells assessed as growth inhibition at 10 uM; conditions: read-out: GI; how it was run: as §2
CAKI-1 = test: Cytotoxicity against human Caki1 cells assessed as growth inhibition at 10 uM; conditions: read-out: GI
A498 = test: Cytotoxicity against human A498 cells assessed as growth inhibition at 10 uM; conditions: read-out: GI
ACHN = test: Cytotoxicity against human ACHN cells assessed as growth inhibition at 10 uM; conditions: read-out: GI
786-0 = test: Cytotoxicity against human 786-0 cells assessed as growth inhibition at 10 uM; conditions: read-out: GI
SK-OV-3 = test: Cytotoxicity against human SKOV3 cells assessed as growth inhibition at 10 uM; conditions: read-out: GI; how it was run: as §2
OVCAR-8 = test: Cytotoxicity against human OVCAR8 cells assessed as growth inhibition at 10 uM; conditions: read-out: GI; how it was run: as §2
OVCAR-3 = test: Cytotoxicity against human OVCAR3 cells assessed as growth inhibition at 10 uM; conditions: read-out: GI; how it was run: as §2
IGROV-1 = test: Cytotoxicity against human IGROV1 cells assessed as growth inhibition at 10 uM; conditions: read-out: GI
UACC-62 = test: Cytotoxicity against human UACC62 cells assessed as growth inhibition at 10 uM; conditions: read-out: GI; how it was run: as §3
UACC-257 = test: Cytotoxicity against human UACC257 cells assessed as growth inhibition at 10 uM; conditions: read-out: GI; how it was run: as §3
SK-MEL-28 = test: Cytotoxicity against human SK-MEL-28 cells assessed as growth inhibition at 10 uM; conditions: read-out: GI; how it was run: as §2
SK-MEL-2 = test: Cytotoxicity against human SK-MEL-2 cells assessed as growth inhibition at 10 uM; conditions: read-out: GI; how it was run: as §2
M14 = test: Cytotoxicity against human M14 cells assessed as growth inhibition at 10 uM; conditions: read-out: GI
Malme-3M = test: Cytotoxicity against human MALME-3M cells assessed as growth inhibition at 10 uM; conditions: read-out: GI
SNB-75 = test: Cytotoxicity against human SNB75 cells assessed as growth inhibition at 10 uM; conditions: read-out: GI; how it was run: as §2
SF-539 = test: Cytotoxicity against human SF539 cells assessed as growth inhibition at 10 uM; conditions: read-out: GI; how it was run: as §2
SF-295 = test: Cytotoxicity against human SF295 cells assessed as growth inhibition at 10 uM; conditions: read-out: GI; how it was run: as §2
HCT-116 = test: Cytotoxicity against human HCT116 cells assessed as growth inhibition at 10 uM; conditions: read-out: GI
NCI-H460 = test: Cytotoxicity against human NCI-H460 cells assessed as growth inhibition at 10 uM; conditions: read-out: GI; how it was run: as §2
NCI-H322M = test: Cytotoxicity against human NCI-H322M cells assessed as growth inhibition at 10 uM; conditions: read-out: GI; how it was run: as §2
HOP-92 = test: Cytotoxicity against human HOP92 cells assessed as growth inhibition at 10 uM; conditions: read-out: GI
HOP-62 = test: Cytotoxicity against human HOP62 cells assessed as growth inhibition at 10 uM; conditions: read-out: GI
Pseudomonas aeruginosa [11] = test: Antibacterial activity against Pseudomonas aeruginosa ATCC 9027 after 24 hrs by two-fold serial dilution method; conditions: ATCC 9027, 24 h; how it was run: as §1
NCI-H522 = test: Cytotoxicity against human NCI-H522 cells assessed as growth inhibition at 10 uM; conditions: read-out: GI; how it was run: as §2
[12] = Cytotoxicity against human EKVX cells assessed as growth inhibition at 10 uM; conditions: read-out: GI
SR = test: Cytotoxicity against human SR cells assessed as growth inhibition at 10 uM; conditions: read-out: GI; how it was run: as §2

MIC (Staphylococcus aureus [2]): 125 µg/mL (≈ 506 µM)
SMILES: CSc1nc(-c2ccco2)c(C#N)c(=O)n1C
Activity (Staphylococcus aureus [1]): 50%
zone of inhibition at 1000 µg/mL (Candida albicans [3]): 22 mm
zone of inhibition at 1000 µg/mL (Shigella flexneri [4]): 17 mm
zone of inhibition at 1000 µg/mL (Staphylococcus aureus [5]): 19 mm
zone of inhibition at 1000 µg/mL (Pseudomonas aeruginosa [6]): 17 mm
inhibition of growth at 10 µM (NCI/ADR-RES): 48.8%
inhibition of growth at 10 µM (HCC 2998): 98.4%

MIC (Shigella flexneri [8]): 125 µg/mL (≈ 541 µM)
SMILES: Cn1c(NN)nc(-c2ccco2)c(C#N)c1=O
Activity (Shigella flexneri [7]): 60%
zone of inhibition at 1000 µg/mL (Candida albicans [3]): 22 mm
zone of inhibition at 1000 µg/mL (Shigella flexneri [4]): 20 mm
zone of inhibition at 1000 µg/mL (Staphylococcus aureus [5]): 15 mm
zone of inhibition at 1000 µg/mL (Pseudomonas aeruginosa [6]): 16 mm
inhibition of growth at 10 µM (NCI/ADR-RES): 55.9%
inhibition of growth at 10 µM (HCC 2998): 84.4%
inhibition of growth at 10 µM (NCI-H23): 54.7%

Second part, the compound before the results:

SMILES: N#Cc1c(-c2ccccc2)nc(SCC(O)CN2CCOCC2)nc1N1CCOCC1 (configuration not stated)
MIC (Candida albicans [9]): 125 µg/mL (≈ 283 µM)
Activity (Candida albicans [10]): 60%
zone of inhibition at 1000 µg/mL (Candida albicans [3]): 24 mm
zone of inhibition at 1000 µg/mL (Shigella flexneri [4]): 18 mm
zone of inhibition at 1000 µg/mL (Staphylococcus aureus [5]): 15 mm
zone of inhibition at 1000 µg/mL (Pseudomonas aeruginosa [6]): 16 mm
inhibition of growth at 10 µM (T47D): 74%
inhibition of growth at 10 µM (MDA-MB-435): 47%
inhibition of growth at 10 µM (BT-549): 70.5%
inhibition of growth at 10 µM (Hs-578T): 93.8%
inhibition of growth at 10 µM (PC-3): 43.5%
inhibition of growth at 10 µM (MCF7): 95%
inhibition of growth at 10 µM (TK-10): 59.2%
inhibition of growth at 10 µM (UO-31): 58.3%
inhibition of growth at 10 µM (SN12C): 42.2%
inhibition of growth at 10 µM (CAKI-1): 62.6%
inhibition of growth at 10 µM (A498): 103%
inhibition of growth at 10 µM (ACHN): 45.6%
inhibition of growth at 10 µM (786-0): 61.9%
inhibition of growth at 10 µM (SK-OV-3): 58.9%
inhibition of growth at 10 µM (OVCAR-8): 66.6%
inhibition of growth at 10 µM (OVCAR-3): 64.6%
inhibition of growth at 10 µM (IGROV-1): 130%
inhibition of growth at 10 µM (UACC-62): 57.1%
inhibition of growth at 10 µM (UACC-257): 82.9%
inhibition of growth at 10 µM (SK-MEL-28): 40.1%
inhibition of growth at 10 µM (SK-MEL-2): 92.7%
inhibition of growth at 10 µM (M14): 40.1%
inhibition of growth at 10 µM (Malme-3M): 76.9%
inhibition of growth at 10 µM (SNB-75): 105%
inhibition of growth at 10 µM (SF-539): 43.4%
inhibition of growth at 10 µM (SF-295): 56.4%
inhibition of growth at 10 µM (HCT-116): 42.5%
inhibition of growth at 10 µM (NCI-H460): 66%
inhibition of growth at 10 µM (NCI-H322M): 47.7%
inhibition of growth at 10 µM (HOP-92): 69.3%
inhibition of growth at 10 µM (HOP-62): 52%

SMILES: N#Cc1c(-c2ccco2)[nH]c(=S)[nH]c1=O
Activity (Shigella flexneri [7]): 60%
MIC (Shigella flexneri [8]): 125 µg/mL (≈ 570 µM)
zone of inhibition at 1000 µg/mL (Candida albicans [3]): 22 mm
zone of inhibition at 1000 µg/mL (Shigella flexneri [4]): 21 mm
zone of inhibition at 1000 µg/mL (Staphylococcus aureus [5]): 15 mm
zone of inhibition at 1000 µg/mL (Pseudomonas aeruginosa [6]): 16 mm
inhibition of growth at 10 µM (NCI/ADR-RES): 74.2%
inhibition of growth at 10 µM (Malme-3M): 55.6%
inhibition of growth at 10 µM (SNB-75): 42.8%
inhibition of growth at 10 µM (NCI-H23): 78.6%

SMILES: N#Cc1c(N2CCOCC2)nc(=S)[nH]c1-c1ccccc1
MIC (Pseudomonas aeruginosa [11]): 125 µg/mL (≈ 419 µM)
zone of inhibition at 1000 µg/mL (Candida albicans [3]): 22 mm
zone of inhibition at 1000 µg/mL (Shigella flexneri [4]): 17 mm
zone of inhibition at 1000 µg/mL (Staphylococcus aureus [5]): 15 mm
zone of inhibition at 1000 µg/mL (Pseudomonas aeruginosa [6]): 18 mm
inhibition of growth at 10 µM (T47D): 62.7%
inhibition of growth at 10 µM (BT-549): 42.3%
inhibition of growth at 10 µM (Hs-578T): 73.2%
inhibition of growth at 10 µM (PC-3): 53%
inhibition of growth at 10 µM (MCF7): 43.4%
inhibition of growth at 10 µM (TK-10): 42.4%
inhibition of growth at 10 µM (A498): 86.3%
inhibition of growth at 10 µM (IGROV-1): 70.9%
inhibition of growth at 10 µM (UACC-62): 56.4%
inhibition of growth at 10 µM (SK-MEL-2): 58.2%
inhibition of growth at 10 µM (Malme-3M): 104%
inhibition of growth at 10 µM (SNB-75): 84.9%
inhibition of growth at 10 µM (SF-295): 45.5%
inhibition of growth at 10 µM (NCI-H522): 40.4%
inhibition of growth at 10 µM (HOP-92): 107%
inhibition of growth at 10 µM (HOP-62): 48.7%
inhibition of growth at 10 µM [12]: 43.2%
inhibition of growth at 10 µM (SR): 46.9%
